Measurements published in ChEMBL document CHEMBL1123408, “Influence of alkyl-chain fluorination on the action of mammary tumor inhibiting 2,3-bis(hydroxyphenyl)butanes and 2,3-bis(hydroxyphenyl)but-2-enes” (1986).

Key:
[1] = target: T1, Estrogen receptor (Mus musculus) (UniProt O08537+P19785); test: (§1) Uterotrophic effect in mice at 0 ug dose; type: functional, tissue-based; parameters: unit not given here; details: Uterus
Outline: (§2)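 Immature female NMRI mice, 20 days old, 10 per group, given daily sc injections of 0.1 mL olive oil solution for 3 days. Uteri removed 24 h after the last dose, fixed in Bouin's solution, washed, dried and weighed. Antiestrogenic testing measured inhibition of estrone-stimulated uterine growth.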

[2] = target: T1, Estrogen receptor (Mus musculus); test: (§3) Uterotrophic effect in mice at 100 ug dose; type: functional, tissue-based; parameters: unit not given here; details: Uterus; outline: as §2
[3] = target: T1, Estrogen receptor (Mus musculus); test: Uterotrophic effect in mice at 1000 ug dose; type: functional, tissue-based; parameters: unit not given here; details: Uterus; outline: as §2
[4] = target: T1, Estrogen receptor (Mus musculus); test: as §1; type: functional, tissue-based; parameters: unit not given here; details: Uterus; outline: as §2; remark: listed apart in the source
[5] = target: T1, Estrogen receptor (Mus musculus); test: as §3; type: functional, tissue-based; parameters: unit not given here; details: Uterus; outline: as §2; remark: listed apart in the source
[6] = target: T1, Estrogen receptor (Mus musculus); test: (§4) Uterotrophic effect in mice at 10 ug dose; type: functional, tissue-based; details: Uterus; outline: as §2
[7] = target: T1, Estrogen receptor (Mus musculus); test: Uterotrophic effect in mice at 25 ug dose; type: functional, tissue-based; parameters: unit not given here; details: Uterus; outline: as §2
[8] = target: T1, Estrogen receptor (Mus musculus); test: Uterotrophic effect in mice at 500 ug dose; type: functional, tissue-based; parameters: unit not given here; details: Uterus; outline: as §2
[9] = target: T1, Estrogen receptor (Mus musculus); test: Uterotrophic effect in mice at 5 ug dose; type: functional, tissue-based; details: Uterus; outline: as §2
[10] = target: T1, Estrogen receptor (Mus musculus); test: Uterotrophic effect in BD2F mice bearing transplantable hormone dependent MXT at 2.76 mg dose; type: functional, tissue-based; details: Uterus
Outline: (§5)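 MXT-bearing female BD2F1 mice (10 per group) dosed sc in olive oil three times weekly for 6 weeks from the day after tumor transplantation. Uteri excised at sacrifice and dry weight determined; values given as mean ± SD.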

[11] = target: T1, Estrogen receptor (Mus musculus); test: Uterotrophic effect in BD2F mice bearing transplantable hormone dependent MXT at 13.80 mg dose; type: functional, tissue-based; details: Uterus; outline: as §5
[12] = target: T1, Estrogen receptor (Mus musculus); test: Anti-uterotrophic effect in mice at 500 ug dose; type: functional
Outline: (§6)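 Immature female NMRI mice, 20 days old (14.5 ± 1.2 g), randomized into groups of 10. Each received a daily sc injection of compound in 0.1 mL olive oil for 3 days, given together with estrone. Uteri were taken 24 h after the last injection, fixed in Bouin's solution, washed, dried and weighed. The read-out was inhibition of estrone-stimulated uterine growth.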

[13] = species: Mus musculus; test: Relative average tumor wet weight in treated compared to untreated mice at 13.80 mg dose; type: functional
Outline: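 MXT mammary tumor pieces of 1-2 mm³ from syngeneic donors were implanted sc by trocar into female BD2F₁ mice aged 8-10 weeks (20.0 ± 1.7 g), groups of 10. From the next day, compound in olive oil was given sc three times weekly for 6 weeks. Tumor wet weight was measured at the end and expressed as % T/C.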

[14] = species: Mus musculus; test: Relative average tumor wet weight in treated compared to untreated mice at 2.76 mg dose; type: functional
Outline: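 Syngeneic female BD2F1 mice (8–10 weeks) received sc trocar implants of 1–2-mm³ MXT tumor pieces, 10 per group. Treatment began the next day: sc doses in olive oil (solution or suspension), three times weekly for 6 weeks. Tamoxifen-treated control group included. Tumor wet weight measured at sacrifice; expressed as % T/C versus untreated controls.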

[15] = target: T1, Estrogen receptor (Mus musculus); test: Uterotrophic effect in mice at 1 ug dose; type: functional, tissue-based; details: Uterus; outline: as §2
[16] = target: T1, Estrogen receptor (Mus musculus); test: as §4; type: functional, tissue-based; parameters: unit not given here; details: Uterus; outline: as §2
[17] = target: T1, Estrogen receptor (Mus musculus); test: Anti-uterotrophic effect in mice at 25 ug dose; type: functional; outline: as §6
[18] = target: T1, Estrogen receptor (Mus musculus)
[19] = target: T1, Estrogen receptor (Mus musculus); remark: listed apart in the source
[20] = target: T1, Estrogen receptor (Mus musculus); remark: listed apart in the source
[21] = target: T1, Estrogen receptor (Mus musculus); remark: listed apart in the source
[22] = target: T1, Estrogen receptor (Mus musculus); remark: listed apart in the source
[23] = target: T1, Estrogen receptor (Mus musculus); details: Uterus
[24] = target: T1, Estrogen receptor (Mus musculus); details: Uterus; remark: listed apart in the source
[25] = target: T1, Estrogen receptor (Mus musculus); details: Uterus; remark: listed apart in the source
[26] = target: T1, Estrogen receptor (Mus musculus); details: Uterus; remark: listed apart in the source
[27] = target: T1, Estrogen receptor (Mus musculus); details: Uterus; remark: listed apart in the source
[28] = target: T1, Estrogen receptor (Mus musculus); details: Uterus; remark: listed apart in the source
[29] = target: T1, Estrogen receptor (Mus musculus); details: Uterus; remark: listed apart in the source
[30] = target: T1, Estrogen receptor (Mus musculus); details: Uterus; remark: listed apart in the source

T1 sequence (O08537 whole entry, looked up): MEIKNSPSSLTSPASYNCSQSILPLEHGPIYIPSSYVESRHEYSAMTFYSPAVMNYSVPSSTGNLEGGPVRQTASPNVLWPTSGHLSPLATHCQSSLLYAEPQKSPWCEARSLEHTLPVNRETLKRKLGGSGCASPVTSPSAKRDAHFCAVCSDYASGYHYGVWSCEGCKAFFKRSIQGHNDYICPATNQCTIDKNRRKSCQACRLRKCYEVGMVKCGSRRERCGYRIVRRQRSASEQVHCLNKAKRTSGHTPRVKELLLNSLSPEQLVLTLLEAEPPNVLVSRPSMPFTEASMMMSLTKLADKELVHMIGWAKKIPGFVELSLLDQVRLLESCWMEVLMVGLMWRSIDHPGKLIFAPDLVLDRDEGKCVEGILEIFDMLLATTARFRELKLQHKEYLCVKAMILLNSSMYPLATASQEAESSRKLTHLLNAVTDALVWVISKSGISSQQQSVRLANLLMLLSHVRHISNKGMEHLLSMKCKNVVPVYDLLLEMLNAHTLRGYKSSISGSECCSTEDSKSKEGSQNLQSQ
T1 sequence (P19785 whole entry, looked up): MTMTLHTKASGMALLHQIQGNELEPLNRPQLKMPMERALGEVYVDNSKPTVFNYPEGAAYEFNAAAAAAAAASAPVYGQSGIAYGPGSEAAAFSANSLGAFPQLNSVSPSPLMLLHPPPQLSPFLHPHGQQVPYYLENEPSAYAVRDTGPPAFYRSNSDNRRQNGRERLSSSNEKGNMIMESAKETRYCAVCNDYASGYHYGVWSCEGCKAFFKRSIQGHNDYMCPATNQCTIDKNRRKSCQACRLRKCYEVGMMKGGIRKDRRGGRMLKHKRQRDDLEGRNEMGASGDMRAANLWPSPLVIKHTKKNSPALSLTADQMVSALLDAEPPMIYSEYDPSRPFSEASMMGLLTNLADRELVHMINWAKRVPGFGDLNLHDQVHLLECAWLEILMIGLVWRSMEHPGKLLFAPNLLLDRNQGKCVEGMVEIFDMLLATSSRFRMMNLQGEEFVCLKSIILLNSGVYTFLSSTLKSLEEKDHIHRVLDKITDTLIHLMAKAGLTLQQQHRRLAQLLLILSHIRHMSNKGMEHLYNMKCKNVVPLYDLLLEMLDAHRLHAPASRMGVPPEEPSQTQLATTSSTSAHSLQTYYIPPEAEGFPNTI

SMILES	Effect [1]	Effect [2]	Effect [3]	Effect [4]	Effect [5]	Effect [7]	Effect [8]	Effect [9]	Effect [10]	Effect [11]	TC [13] [%]	TC [14] [%]	further results
C/C(=C(/C)c1cccc(O)c1)c1cccc(O)c1	13.3	13.8	12.8	12.9	43.5	42.3	33.1	37.2	80.7	88.4	69.9	88	Effect [6]: 12.2; inhibition [12]: 27.2%
C/C(=C(/C)c1ccc(O)cc1)c1ccc(O)cc1 [DIMETHYLSTILBESTROL]	16.7	35.9	41.8	14.8	39.8	32	48.7	39.2	74.7	70.4	46.2	69.5	Effect [15]: 20.6; Effect [16]: 25.4; inhibition [17]: 30.1%
C[C@]12CC[C@@H]3c4ccc(O)cc4CC[C@H]3[C@@H]1CCC2=O	–	–	–	–	–	–	–	–	–	–	–	–	Effect [18]: 39.5; Effect [19]: 39.3; Effect [20]: 39.5; Effect [21]: 39.5; Effect [22]: 41.8; Effect [23]: 39.8; Effect [24]: 46.4; Effect [25]: 46.6; Effect [26]: 47.3; Effect [27]: 49; Effect [28]: 46.8; Effect [29]: 45.6; Effect [30]: 46.8
